Test results from ChEMBL document CHEMBL1125920, “Synthesis and biological activity of 5-alkyl-1,7,8-trisubstituted-6-fluoroquinoline-3-carboxylic acids” (1991).
Values after ≈ are worked out from the molar mass of the structure shown.

What was measured:
[1] = test system: Enterobacter cloacae; assay: Antibacterial activity against gram negative organism, […] (MA2646); format: functional
[2] = test system: Escherichia coli; assay: Antibacterial activity was determined against gram negative organism, E. coli(vogel); format: functional
Procedure, shortened: (§1)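 MIC by standard microtitration against a panel of 10 representative Gram-negative and Gram-positive organisms; values reported in µg/mL.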

[3] = test system: Klebsiella pneumoniae; assay: Antibacterial activity was determined against gram negative organism, K. pneumoniae (MGH-2); format: functional; procedure, shortened: as §1
[4] = test system: Pseudomonas aeruginosa; assay: Antibacterial activity was determined against gram negative organism, Pseudomonas aeruginosa (UI-18); format: functional; procedure, shortened: as §1
[5] = test system: Bacteria; assay: Antibacterial activity was determined against gram negative organism, Providencia rettgeri. (M1771); format: functional; procedure, shortened: as §1
[6] = test system: Streptococcus pneumoniae; assay: Antibacterial activity was determined against gram positive organism, Streptococcus pneumoniae (SV-1); format: functional; procedure, shortened: as §1
[7] = test system: Enterococcus faecalis; assay: Antibacterial activity was determined against gram positive organism, Streptococcus faecalis (MGH-2); format: functional; procedure, shortened: as §1
[8] = test system: Streptococcus pyogenes; assay: Antibacterial activity was determined against gram positive organism, Streptococcus pyogenes (C203); format: functional; procedure, shortened: as §1
[9] = test system: Staphylococcus aureus; assay: Antibacterial activity was determined against gram positive organism, Staphylococcus aureus (H228); format: functional; procedure, shortened: as §1
[10] = test system: Staphylococcus aureus; assay: Antibacterial activity was determined against gram positive organism, Staphylococcus aureus (UC76); format: functional; procedure, shortened: as §1
[11] = MIC ratio measured as the mean MICs of gram-negative bacteria; format: functional
Procedure, shortened: (§2)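 Geometric mean of the MICs (µg/mL) over the Gram-negative or the Gram-positive strains of the 10-organism microtitration panel, calculated separately for each class.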

[12] = MIC ratio measured as the mean MICs of gram-positive bacteria; format: functional; procedure, shortened: as §2
[13] = target: DNA gyrase (Escherichia coli) (UniProt P0AES6+P0AES4)

SMILES	MIC [1] [µg/mL]	MIC [2] [µg/mL]	MIC [3] [µg/mL]	MIC [4] [µg/mL]	MIC [5] [µg/mL]	MIC [6] [µg/mL]	MIC [7] [µg/mL]	MIC [8] [µg/mL]	MIC [9] [µg/mL]	MIC [10] [µg/mL]	Ratio [11]	Ratio [12]	DNA cleavage [13] [µg/mL]
CCc1c(F)c(N2CCNC(C)C2)cc2c1c(=O)c(C(=O)O)cn2C1CC1 (stereo not drawn)	0.8 (≈ 2.14 µM)	0.4 (≈ 1.07 µM)	1.6 (≈ 4.28 µM)	6.3 (≈ 16.9 µM)	6.3 (≈ 16.9 µM)	12.5 (≈ 33.5 µM)	> 25	25 (≈ 66.9 µM)	6.3 (≈ 16.9 µM)	3.1 (≈ 8.3 µM)	1.83	10.9	–
CCNCC1CCN(c2cc3c(cc2F)c(=O)c(C(=O)O)cn3CC)C1 (stereo not drawn)	0.4 (≈ 1.11 µM)	0.1 (≈ 0.277 µM)	0.4 (≈ 1.11 µM)	3.1 (≈ 8.58 µM)	1.6 (≈ 4.43 µM)	0.2 (≈ 0.553 µM)	0.2 (≈ 0.553 µM)	0.1 (≈ 0.277 µM)	0.2 (≈ 0.553 µM)	0.1 (≈ 0.277 µM)	0.6	0.15	2.5
CC1(CN)CCN(c2cc3c(cc2F)c(=O)c(C(=O)O)cn3C2CC2)C1 (stereo not drawn)	0.8 (≈ 2.23 µM)	0.2 (≈ 0.556 µM)	0.4 (≈ 1.11 µM)	0.8 (≈ 2.23 µM)	0.8 (≈ 2.23 µM)	0.025 (≈ 0.0696 µM)	0.1 (≈ 0.278 µM)	0.05 (≈ 0.139 µM)	–	–	0.53	0.044	3
CCn1cc(C(=O)O)c(=O)c2c(C)c(F)c(N3CC(C)NC(C)C3)cc21 (stereo not drawn)	0.4 (≈ 1.11 µM)	0.2 (≈ 0.553 µM)	0.8 (≈ 2.21 µM)	3.1 (≈ 8.58 µM)	1.6 (≈ 4.43 µM)	1.6 (≈ 4.43 µM)	1.6 (≈ 4.43 µM)	3.1 (≈ 8.58 µM)	1.6 (≈ 4.43 µM)	0.2 (≈ 0.553 µM)	0.79	1.2	8.8
CC1(CN)CCN(c2c(F)cc3c(=O)c(C(=O)O)cn(C4CC4)c3c2F)C1 (stereo not drawn)	0.025 (≈ 0.0662 µM)	0.05 (≈ 0.132 µM)	0.1 (≈ 0.265 µM)	–	0.2 (≈ 0.53 µM)	0.006 (≈ 0.0159 µM)	0.013 (≈ 0.0344 µM)	0.025 (≈ 0.0662 µM)	–	0.003 (≈ 0.00795 µM)	0.1	0.095	2.6
CCc1c(F)c(N2CCC(N)C2)cc2c1c(=O)c(C(=O)O)cn2C1CC1 (stereo not drawn)	0.8 (≈ 2.23 µM)	0.4 (≈ 1.11 µM)	1.6 (≈ 4.45 µM)	12.5 (≈ 34.8 µM)	6.3 (≈ 17.5 µM)	1.6 (≈ 4.45 µM)	25 (≈ 69.6 µM)	3.1 (≈ 8.63 µM)	12.5 (≈ 34.8 µM)	3.1 (≈ 8.63 µM)	2.09	5.45	–
CCc1c(F)c(N2CCNCC2)cc2c1c(=O)c(C(=O)O)cn2C1CC1	0.8 (≈ 2.23 µM)	0.4 (≈ 1.11 µM)	1.6 (≈ 4.45 µM)	12.5 (≈ 34.8 µM)	6.3 (≈ 17.5 µM)	12.5 (≈ 34.8 µM)	> 25	25 (≈ 69.6 µM)	25 (≈ 69.6 µM)	6.3 (≈ 17.5 µM)	1.91	16.2	–
NC1CCN(c2c(F)cc3c(=O)c(C(=O)O)cn(C4CC4)c3c2Cl)C1 (stereo not drawn) [CLINAFLOXACIN]	0.025 (≈ 0.0683 µM)	0.025 (≈ 0.0683 µM)	0.025 (≈ 0.0683 µM)	0.05 (≈ 0.137 µM)	0.025 (≈ 0.0683 µM)	0.025 (≈ 0.0683 µM)	0.05 (≈ 0.137 µM)	0.05 (≈ 0.137 µM)	0.025 (≈ 0.0683 µM)	0.013 (≈ 0.0355 µM)	0.029	0.029	0.5
CCn1cc(C(=O)O)c(=O)c2cc(F)c(N3CCC(N)C3)c(F)c21 (stereo not drawn)	0.1 (≈ 0.296 µM)	0.1 (≈ 0.296 µM)	0.2 (≈ 0.593 µM)	0.4 (≈ 1.19 µM)	0.2 (≈ 0.593 µM)	0.4 (≈ 1.19 µM)	0.4 (≈ 1.19 µM)	0.2 (≈ 0.593 µM)	0.4 (≈ 1.19 µM)	0.1 (≈ 0.296 µM)	0.17	0.27	2.5
CCn1cc(C(=O)O)c(=O)c2cc(F)c(N3CCC(N)C3)cc21 (stereo not drawn)	0.1 (≈ 0.313 µM)	0.1 (≈ 0.313 µM)	0.2 (≈ 0.626 µM)	0.8 (≈ 2.51 µM)	0.2 (≈ 0.626 µM)	0.4 (≈ 1.25 µM)	0.8 (≈ 2.51 µM)	0.4 (≈ 1.25 µM)	0.8 (≈ 2.51 µM)	0.1 (≈ 0.313 µM)	0.2	0.4	2.5
